From ChEMBL document CHEMBL3856214, “Lanostane Triterpenes Isolated from Antrodia heteromorpha and Their Inhibitory Effects on RANKL-Induced Osteoclastogenesis” (J Nat Prod, 2016)

Tests used:
Mus musculus = organism: Mus musculus; assay: Cytotoxicity against C57BL/6 mouse BMDM assessed as decrease in cell viability at IC50 after 4 days in presence of RANKL/M-CSF by XTT assay; assay type: toxicity; conditions: 96 h
BMDM [1] = assay: Inhibition of RANKL-induced C57BL/6 mouse BMDM differentiation into osteoclasts after 4 days in presence of M-CSF by TRAP staining-based light microscopy; assay type: functional
Procedure, shortened: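 BMMs (6–8-week-old female C57BL/6 mouse femur/tibia marrow, 3 days with M-CSF 50 ng/mL) seeded at 4 × 10^4/well. Cultured 4 days with M-CSF (50 ng/mL), RANKL (100 ng/mL) and vehicle or compound. Fixed in 10% formalin for 5 min, then TRAP-stained by kit to show TRAP-positive multinucleated osteoclasts.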

[2] = (§1) Inhibition of RANKL-induced C57BL/6 mouse BMDM differentiation into osteoclasts after 4 days in presence of M-CSF by TRAP assay; assay type: functional; conditions: C57BL/6, BMDM, 96 h
Procedure, shortened: (§2)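 Bone marrow cells from femurs and tibiae of 6–8-week-old female C57BL/6 mice; after red-cell lysis, 3 days in α-MEM/10% FBS with penicillin-streptomycin and M-CSF (50 ng/mL); adherent cells kept as BMMs. BMMs (4 × 10^4/well) given M-CSF (50 ng/mL) plus RANKL (100 ng/mL) with vehicle or compound, 4 days. TRAP activity of culture supernatant with chromogenic substrate, OD 540 nm.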

BMDM [3] = assay: as §1; assay type: functional; procedure, shortened: as §2

| SMILES | Activity (Mus musculus) | inhibition (BMDM [1]) | IC50 [2] | inhibition (BMDM [3]) |
| --- | --- | --- | --- | --- |
| CC1=C(C)[C@@]2(C[C@](C)(O)[C@H]3C[C@H](O)[C@@]4(C)C5=CC[C@H]6C(C)(C)[C@@H](O)C(=O)C[C@]6(C)C5=C[C@@H](O2)[C@]34C)OC1=O | Non-Toxic | Dose-dependent effect | 4.5 µM | Dose-dependent effect |
| C=C(CC[C@@H](C(=O)O)[C@H]1[C@H](O)C[C@@]2(C)C3=CC[C@H]4C(C)(C)C(=O)CC[C@]4(C)C3=CC[C@]12C)C(C)C [POLYPORENIC ACID B] | Non-Toxic | Dose-dependent effect | 4.9 µM | Dose-dependent effect |
| CC1=C(C)[C@@]2(C[C@](C)(O)[C@H]3C[C@H](O)[C@@]4(C)C5=CC[C@H]6C(C)(C)C(=O)[C@H](O)C[C@]6(C)C5=C[C@@H](O2)[C@]34C)OC1=O | Non-Toxic | Dose-dependent effect | 7.4 µM | Dose-dependent effect |
